In ChEMBL document CHEMBL5724801, “EUbOPEN Chemogenomics Library - Multiplex” (2024):
“And” between values parts separate entries of the source, which are not always exact repeats. Equal values may be shown once.

Tested on: Fibroblast
Assay: Multiplex assay against human fibroblast
Assay type: toxicity, cell-based
Outline: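 Live cells were stained at seeding with Hoechst33342, BioTracker Green Microtubule Cytoskeleton Dye, MitoTracker Red and Annexin V Alexa Fluor 680. Following compound addition, they were imaged on a CQ1 microscope at 37°C and 5% CO2 and gated by CellPathfinder machine learning into Hoechst high-intensity objects or normal cells, with normal cells split into healthy, pyknosed or fragmented nuclei and pyknosed cells into mitotic or apoptotic. Tubulin, mitochondrial-mass and membrane-permeability phenotypes are per cents of healthy-nucleus cells.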

[1] = 12 h, 1 µM, compound concentration 1 uM
[2] = 12 h, 10 µM, compound concentration 10 uM
[3] = 24 h, 1 µM, compound concentration 1 uM
[4] = 24 h, 10 µM, compound concentration 10 uM
[5] = 48 h, 1 µM, compound concentration 1 uM
[6] = 48 h, 10 µM, compound concentration 10 uM

SMILES: N#Cc1c(Oc2cccc(OS(=O)(=O)CCCC(F)(F)F)c2)cccc1C(F)(F)F
- Population Apoptotic (%) [1]: 51% and 38%
- Population Fragmented Nuclei (%) [1]: 13% and 27%
- Population Healthy Nuclei (%) [1]: 63% and 48%
- Population Hoechst High Intensity Objects (%) [1]: 2% and 7%
- Population Membrane Permeable-Phenotype (%) [1]: 1% and 9%
- Population Mitochondria Different-Phenotype (%) [1]: 7%
- Population Mitotic Cells (%) [1]: 48% and 61%
- Population Normal (%) [1]: 97% and 92%
- Population Pyknosed Nuclei (%) [1]: 23% and 24%
- Population Tubulin-Different-Phenotype (%) [1]: 38% and 59%
- Total Cell Count [1]: 146 and 148
- Population Apoptotic (%) [2]: 31% and 66%
- Population Fragmented Nuclei (%) [2]: 14% and 42%
- Population Healthy Nuclei (%) [2]: 59% and 22%
- Population Hoechst High Intensity Objects (%) [2]: 6% and 7%
- Population Mitochondria Different-Phenotype (%) [2]: 7% and 3%
- Population Mitotic Cells (%) [2]: 68% and 33%
- Population Normal (%) [2]: 93% and 92%
- Population Pyknosed Nuclei (%) [2]: 26% and 35%
- Population Tubulin-Different-Phenotype (%) [2]: 36% and 75%
- Total Cell Count [2]: 180 and 138
- Population Apoptotic (%) [3]: 50% and 54%
- Population Fragmented Nuclei (%) [3]: 20% and 33%
- Population Healthy Nuclei (%) [3]: 62% and 50%
- Population Hoechst High Intensity Objects (%) [3]: 6% and 3%
- Population Membrane Permeable-Phenotype (%) [3]: 1% and 5%
- Population Mitochondria Different-Phenotype (%) [3]: 4% and 5%
- Population Mitotic Cells (%) [3]: 50% and 45%
- Population Normal (%) [3]: 93% and 96%
- Population Pyknosed Nuclei (%) [3]: 17% and 16%
- Population Tubulin-Different-Phenotype (%) [3]: 45% and 57%
- Total Cell Count [3]: 148 and 147
- Population Apoptotic (%) [4]: 44% and 61%
- Population Healthy Nuclei (%) [4]: 59% and 23%
- Population Hoechst High Intensity Objects (%) [4]: 5% and 8%
- Population Mitochondria Different-Phenotype (%) [4]: 12% and 22%
- Population Mitotic Cells (%) [4]: 55% and 38%
- Population Normal (%) [4]: 94% and 91%
- Population Pyknosed Nuclei (%) [4]: 27% and 36%
- Population Tubulin-Different-Phenotype (%) [4]: 43% and 77%
- Total Cell Count [4]: 174 and 127
- Population Apoptotic (%) [5]: 60% and 38%
- Population Fragmented Nuclei (%) [5]: 18% and 26%
- Population Healthy Nuclei (%) [5]: 66% and 59%
- Population Hoechst High Intensity Objects (%) [5]: 7% and 5%
- Population Mitochondria Different-Phenotype (%) [5]: 5% and 2%
- Population Mitotic Cells (%) [5]: 40% and 61%
- Population Normal (%) [5]: 92% and 94%
- Population Pyknosed Nuclei (%) [5]: 14%
- Population Tubulin-Different-Phenotype (%) [5]: 42% and 56%
- Total Cell Count [5]: 145 and 133
- Population Apoptotic (%) [6]: 52% and 59%
- Population Fragmented Nuclei (%) [6]: 20% and 43%
- Population Healthy Nuclei (%) [6]: 54% and 31%
- Population Hoechst High Intensity Objects (%) [6]: 9% and 2%
- Population Mitochondria Different-Phenotype (%) [6]: 12% and 15%
- Population Mitotic Cells (%) [6]: 47% and 40%
- Population Normal (%) [6]: 90% and 97%
- Population Pyknosed Nuclei (%) [6]: 24% and 25%
- Population Tubulin-Different-Phenotype (%) [6]: 47% and 89%
- Total Cell Count [6]: 172 and 150

SMILES: Cn1cc(C(=O)OCC2CCN(CCNS(C)(=O)=O)CC2)c2ccccc21
- Population Apoptotic (%) [1]: 44% and 33%
- Population Fragmented Nuclei (%) [1]: 13% and 21%
- Population Healthy Nuclei (%) [1]: 71% and 46%
- Population Hoechst High Intensity Objects (%) [1]: 1% and 4%
- Population Membrane Permeable-Phenotype (%) [1]: 0% and 9%
- Population Mitochondria Different-Phenotype (%) [1]: 3% and 1%
- Population Mitotic Cells (%) [1]: 55% and 66%
- Population Normal (%) [1]: 98% and 95%
- Population Pyknosed Nuclei (%) [1]: 14% and 32%
- Population Tubulin-Different-Phenotype (%) [1]: 23% and 37%
- Total Cell Count [1]: 202 and 164
- Population Apoptotic (%) [2]: 48% and 25%
- Population Fragmented Nuclei (%) [2]: 29% and 32%
- Population Healthy Nuclei (%) [2]: 55% and 51%
- Population Hoechst High Intensity Objects (%) [2]: 3% and 5%
- Population Membrane Permeable-Phenotype (%) [2]: 0% and 5%
- Population Mitochondria Different-Phenotype (%) [2]: 9% and 7%
- Population Mitotic Cells (%) [2]: 51% and 75%
- Population Normal (%) [2]: 96% and 94%
- Population Pyknosed Nuclei (%) [2]: 14% and 16%
- Population Tubulin-Different-Phenotype (%) [2]: 41% and 47%
- Total Cell Count [2]: 207 and 184
- Population Apoptotic (%) [3]: 31% and 30%
- Population Fragmented Nuclei (%) [3]: 13% and 25%
- Population Healthy Nuclei (%) [3]: 74% and 47%
- Population Hoechst High Intensity Objects (%) [3]: 5% and 2%
- Population Membrane Permeable-Phenotype (%) [3]: 0% and 7%
- Population Mitochondria Different-Phenotype (%) [3]: 0% and 6%
- Population Mitotic Cells (%) [3]: 68% and 69%
- Population Normal (%) [3]: 94% and 97%
- Population Pyknosed Nuclei (%) [3]: 11% and 26%
- Population Tubulin-Different-Phenotype (%) [3]: 23% and 48%
- Total Cell Count [3]: 201 and 168
- Population Apoptotic (%) [4]: 80% and 41%
- Population Fragmented Nuclei (%) [4]: 33% and 40%
- Population Healthy Nuclei (%) [4]: 53% and 43%
- Population Hoechst High Intensity Objects (%) [4]: 5% and 4%
- Population Membrane Permeable-Phenotype (%) [4]: 0% and 3%
- Population Mitochondria Different-Phenotype (%) [4]: 3% and 5%
- Population Mitotic Cells (%) [4]: 20% and 58%
- Population Normal (%) [4]: 94% and 95%
- Population Pyknosed Nuclei (%) [4]: 13% and 16%
- Population Tubulin-Different-Phenotype (%) [4]: 42% and 52%
- Total Cell Count [4]: 201 and 188
- Population Apoptotic (%) [5]: 54% and 52%
- Population Fragmented Nuclei (%) [5]: 14% and 33%
- Population Healthy Nuclei (%) [5]: 72% and 54%
- Population Hoechst High Intensity Objects (%) [5]: 5% and 4%
- Population Membrane Permeable-Phenotype (%) [5]: 0% and 5%
- Population Mitochondria Different-Phenotype (%) [5]: 1% and 2%
- Population Mitotic Cells (%) [5]: 45% and 47%
- Population Normal (%) [5]: 94% and 95%
- Population Pyknosed Nuclei (%) [5]: 12%
- Population Tubulin-Different-Phenotype (%) [5]: 23% and 43%
- Total Cell Count [5]: 197 and 177
- Population Apoptotic (%) [6]: 68% and 50%
- Population Fragmented Nuclei (%) [6]: 28% and 40%
- Population Healthy Nuclei (%) [6]: 58% and 46%
- Population Hoechst High Intensity Objects (%) [6]: 9% and 6%
- Population Membrane Permeable-Phenotype (%) [6]: 0% and 2%
- Population Mitochondria Different-Phenotype (%) [6]: 9% and 8%
- Population Mitotic Cells (%) [6]: 32% and 50%
- Population Normal (%) [6]: 90% and 93%
- Population Pyknosed Nuclei (%) [6]: 13% and 12%
- Population Tubulin-Different-Phenotype (%) [6]: 49% and 60%
- Total Cell Count [6]: 199 and 190
